# In ChEMBL document CHEMBL4138041, “Synthesis and biological activity evaluation of novel peroxo-bridged derivatives as potential anti-hepatitis B virus agents” (Medchemcomm, 2017):
# Assays:
# Hepatitis B virus [1] = test: Antiviral activity against Hepatitis B virus infected in human HepG2.2.15 cells assessed as inhibition of HBeAg secretion at 3.13 ug/ml after 8 days by ELISA relative to control; type: functional; conditions: HepG2.2.15, 192 h
# Method in brief: (§1)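 HepG2.2.15 cells in DMEM with nonessential amino acids, sodium pyruvate and 10% heat-inactivated FBS, 37 °C, 5% CO2, seeded at 1.0×10^5 cells/mL. Treated at 3.13 µg/mL for 4 or 8 days. Cleared supernatant stored at -20 °C, then HBsAg/HBeAg measured by ELISA, OD 450 nm. % inhibition = (1 − sample OD/untreated control OD)×100.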
# Hepatitis B virus [2] = test: Antiviral activity against Hepatitis B virus infected in human HepG2.2.15 cells assessed as inhibition of HBsAg secretion at 3.13 ug/ml after 8 days by ELISA relative to control; type: functional; conditions: HepG2.2.15, 192 h; method in brief: as §1
# HepG2 2.2.15 = test: (§2) Cytotoxicity against human HepG2.2.15 cells after 4 days by MTS assay; type: cell-based; conditions: hepg2 2.2.15, 96 h
# Method in brief: (§3)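 HepG2.2.15 cells seeded at 1.0×10^5 cells/mL, grown 24 h at 37 °C in 5% CO2, then exposed to various concentrations (ethanol-dissolved) for 4 days. Medium removed and MTS added for 3 h at 37 °C. Absorbance read at 490 nm. % inhibition = (1 − sample OD/untreated control OD)×100.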
# Hepatitis B virus [3] = test: Antiviral activity against Hepatitis B virus infected in human HepG2.2.15 cells assessed as inhibition of HBsAg secretion at 3.13 ug/ml after 4 days by ELISA relative to control; type: functional; conditions: HepG2.2.15, 96 h; method in brief: as §1
# Hepatitis B virus [4] = test: Antiviral activity against Hepatitis B virus infected in human HepG2.2.15 cells assessed as inhibition of HBeAg secretion at 3.13 ug/ml after 4 days by ELISA relative to control; type: functional; conditions: HepG2.2.15, 96 h; method in brief: as §1
# [5] = Acute toxicity in ICR mouse assessed as mortality rate at 422 mg/kg, ip measured up to 14 days relative to control; type: organism-based; conditions: in vivo
# Method in brief: (§4)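 Kunming mice of both sexes, 18-22 g, six groups of six matched for weight and size, single intraperitoneal injection at 56, 178, 350, 422, 750 or 1000 mg/kg. General behaviour observed at 1, 4 and 24 h, then followed up to 14 days for behaviour, toxic effects and mortality. LD50 with 95% confidence interval derived from the dose groups.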
# Hepatitis B virus [6] = test: Antiviral activity against Hepatitis B virus infected in human HepG2.2.15 cells assessed as inhibition of HBsAg secretion after 4 days by ELISA; type: functional, organism-based; conditions: HepG2.2.15, 96 h
# Method in brief: (§5)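 HepG2.2.15 cells kept as monolayers in DMEM with nonessential amino acids, sodium pyruvate and 10% heat-inactivated FBS, 37 °C, 5% CO2. Seeded at 1.0×10^5 cells/mL in 96-well plates and exposed to a range of concentrations (ethanol-dissolved) for 4 or 8 days. Supernatant HBsAg/HBeAg measured by ELISA at 450 nm. % inhibition = (1 − sample OD/untreated control OD)×100.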
# Hepatitis B virus [7] = test: Antiviral activity against Hepatitis B virus infected in human HepG2.2.15 cells assessed as inhibition of HBeAg secretion after 4 days by ELISA; type: functional, organism-based; conditions: HepG2.2.15, 96 h; method in brief: as §5
# Hepatitis B virus [8] = test: Antiviral activity against Hepatitis B virus infected in human HepG2.2.15 cells assessed as inhibition of HBsAg secretion after 8 days by ELISA; type: functional, organism-based; conditions: HepG2.2.15, 192 h; method in brief: as §5
# [9] = as §2; type: cell-based, HepG2 2.2.15; conditions: HepG2.2.15 cells, read-out: TC50; method in brief: as §3
# [10] = Acute toxicity in ICR mouse assessed as mortality rate at 178 mg/kg, ip measured up to 14 days relative to control; type: organism-based; conditions: in vivo; method in brief: as §4
# [11] = Therapeutic index, ratio of TC50 for human HepG2.2.15 cells to IC50 for Hepatitis B virus infected in human HepG2.2.15 cells assessed as inhibition of HBeAg secretion after 4 days; type: toxicity, cell-based; conditions: read-out: TI
# [12] = Acute toxicity in ICR mouse assessed as mortality rate at 750 mg/kg, ip measured up to 14 days relative to control; type: organism-based; conditions: in vivo; method in brief: as §4
# [13] = Acute toxicity in ICR mouse assessed as mortality rate at 1000 mg/kg, ip measured up to 14 days relative to control; type: organism-based; conditions: in vivo; method in brief: as §4
# [14] = Therapeutic index, ratio of TC50 for human HepG2.2.15 cells to IC50 for Hepatitis B virus infected in human HepG2.2.15 cells assessed as inhibition of HBsAg secretion after 4 days; type: toxicity, cell-based; conditions: read-out: TI
# [15] = Therapeutic index, ratio of TC50 for human HepG2.2.15 cells to IC50 for Hepatitis B virus infected in human HepG2.2.15 cells assessed as inhibition of HBsAg secretion after 8 days; type: toxicity, cell-based; conditions: read-out: TI
# Hepatitis B virus [16] = test: Antiviral activity against Hepatitis B virus infected in human HepG2.2.15 cells assessed as inhibition of HBeAg secretion after 8 days by ELISA; type: functional, organism-based; conditions: HepG2.2.15, 192 h; method in brief: as §5
# [17] = Therapeutic index, ratio of TC50 for human HepG2.2.15 cells to IC50 for Hepatitis B virus infected in human HepG2.2.15 cells assessed as inhibition of HBeAg secretion after 8 days; type: toxicity, cell-based; conditions: read-out: TI
SMILES,inhibition at 3.13 µg/mL (Hepatitis B virus [1]),inhibition at 3.13 µg/mL (Hepatitis B virus [2]),Activity (HepG2 2.2.15),inhibition at 3.13 µg/mL (Hepatitis B virus [3]),inhibition at 3.13 µg/mL (Hepatitis B virus [4]),mortality at 336 h [5],IC50 (Hepatitis B virus [6]),IC50 (Hepatitis B virus [7]),IC50 (Hepatitis B virus [8]),CC50 at 96 h [9],mortality at 336 h [10],selectivity ratio at 96 h [11],mortality at 336 h [12],mortality at 336 h [13],selectivity ratio at 96 h [14],selectivity ratio at 192 h [15],IC50 (Hepatitis B virus [16]),selectivity ratio at 192 h [17]
CCC(CC[C@@H](C)[C@H]1CC[C@@H]2[C@]1(C)CC[C@H]1[C@]23C=C[C@@]2(C[C@@H](O)CC[C@]12C)OO3)C(C)C (some centres not stated),10.3%,20%,Dose-dependent effect,19%,2.88%,,,,,,,,,,,,,
CCC(CC[C@@H](C)[C@H]1CC[C@@H]2[C@]1(C)CC[C@H]1[C@]23C=C[C@@]2(CC(=O)CC[C@]12C)OO3)C(C)C (some centres not stated),2.36%,5.7%,Dose-dependent effect,1.91%,3.28%,,,,,,,,,,,,,
CCC(CC[C@@H](C)[C@H]1CC[C@@H]2[C@]1(C)CC[C@H]1[C@]23C=C[C@@]2(C[C@@H](OC(C)=O)CC[C@]12C)OO3)C(C)C (some centres not stated),25.8%,28.8%,Dose-dependent effect,26.7%,25.6%,,,,,,,,,,,,,
CC(=O)O[C@H]1CC[C@]2(C)[C@H]3CC[C@]4(C)[C@@H]([C@H](C)CCCC(C)C)CC[C@H]4[C@@]34C=C[C@@]2(C1)OO4,7.56%,13.8%,Dose-dependent effect,13%,3.51%,,,,,,,,,,,,,
CC(C)CCC[C@@H](C)[C@H]1CC[C@@H]2[C@]1(C)CC[C@H]1[C@]23C=C[C@@]2(C[C@@H](O)CC[C@]12C)OO3,2.55%,1.56%,Dose-dependent effect,1.2%,1.35%,,,,,,,,,,,,,
Nc1ccn([C@H]2CS[C@@H](CO)O2)c(=O)n1,-9.22%,-0.44%,,5.68%,4.94%,,,,,,,,,,,,,
CC(C)CCC[C@@H](C)[C@H]1CC[C@@H]2[C@]1(C)CC[C@H]1[C@]23C=C[C@@]2(CC(=O)CC[C@]12C)OO3,58.7%,77.5%,Dose-dependent effect,72.3%,54.1%,67%,1.78 µg/mL,1.86 µg/mL,2.59 µg/mL,10.2 µg/mL,0%,5.51,100%,100%,5.79,3.4,2.95 µg/mL,3.47
